Laboratory results reported in ChEMBL document CHEMBL4814060, “Design, synthesis and biological evaluation of novel pleuromutilin derivatives as potent anti-MRSA agents targeting the 50S ribosome” (Bioorg Med Chem, 2021).
In brackets after ≈: the same amount, converted by molar mass.

Legend:
[1] = tested on: Staphylococcus aureus; test: Antibacterial activity against methicillin-resistant Staphylococcus aureus ATCC 43300 assessed as inhibition of visible growth incubated for 24 hrs by CLSI protocol based broth microdilution method; format: functional
[2] = tested on: Staphylococcus aureus; test: Antibacterial activity against Staphylococcus aureus ATCC 29213 assessed as inhibition of visible growth incubated for 24 hrs by CLSI protocol based broth microdilution method; format: functional
[3] = tested on: Staphylococcus aureus; test: Antibacterial activity against Staphylococcus aureus 144 assessed as inhibition of visible growth incubated for 24 hrs by CLSI protocol based broth microdilution method; format: functional
[4] = tested on: Staphylococcus aureus; test: Antibacterial activity against Staphylococcus aureus AD3 assessed as inhibition of visible growth incubated for 24 hrs by CLSI protocol based broth microdilution method; format: functional
[5] = tested on: Staphylococcus aureus; test: Antibacterial activity against methicillin-resistant Staphylococcus aureus ATCC 43300 assessed as reduction in bacterial growth at 4 times of MIC measured at 3 hrs by time kill assay; format: functional
Procedure, shortened: (§1)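 MRSA was grown in MH broth at 37 °C for 4.5 h and diluted to 1×10^6 CFU/mL. Compound was added at 1, 2, 4, 8, 16 or 32 × MIC; growth control had 0.9% saline only. Cultures were shaken at 37 °C and sampled at 0, 3, 6, 9 and 24 h. Samples were serially diluted in saline and plated on MH agar, with CFU counted after 24 h at 37 °C. Run in triplicate.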

[6] = tested on: Staphylococcus aureus; test: Bactericidal activity against methicillin-resistant Staphylococcus aureus ATCC 43300 assessed as reduction in bacterial growth at 1 to 32 times of MIC measured upto 24 hrs by time kill assay; format: functional, organism-based; conditions: time hrs <=24, TDE = time-dependent effect; procedure, shortened: as §1
[7] = target: Bacterial 70S ribosome (Bacteria) (UniProt P0A7V0+P60723+P0AG67+P0A7R5+P0A7R9+P0A7S3+P0A7S9+P0AG59+P0ADZ4+P0A7T3+P0AG63+P0A7T7+P0A7U3+P0A7U7+P68679+P0A7V3+P0A7V8+P0A7W1+P02358+P02359+P0A7W7+P0A7X3+P0A7J3+P0A7J7+P0AA10+P0ADY3+P02413+P0ADY7+P0AG44+P0C018+P0A7K6+P0A7L0+P0A7L3+P0AG48+P61175+P0ADZ0+P60624+P68919+P0A7L8+P0A7M2+P0A7M6+P60422+P0AG51+P0A7N1+P0A7M9+P0A7N4+P0A7N9+P0A7P5+P0A7Q1+Q2EEQ2+P0A7Q6+P60438+P62399+P0AG55+P0A7K2); test: Binding affinity to Staphylococcus aureus ATCC 43300 50S ribosome assessed as dissociation rate constant by SPR analysis; format: subcellular
Procedure, shortened: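 The 50S subunit was purified from ATCC 43300 by sucrose cushion, a 7–30% sucrose gradient and PEG precipitation. Compounds at 100 µM in DMSO were photo-crosslinked onto the chip and printed four times each. Ribosome at 200–3200 nM in PBST (pH 7.4, 0.1% Tween 20) was run at 4 °C: association 600 s, then dissociation 360 s, both at 0.5 µL/s. Surface was regenerated with glycine-HCl pH 2.0.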

[8] = tested on: Staphylococcus aureus; test: In vivo antibacterial activity against methicillin-resistant Staphylococcus aureus ATCC 43300 infected in ICR/Swiss mouse model of neutropenic thigh infection assessed as reduction in bacterial growth at 20 mg/kg, iv administered 2 hrs after infection and tissue collected after 24 hrs and measured after 24 hrs […]; format: functional
Procedure, shortened: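 Female ICR/Swiss mice, 6 weeks old, were made neutropenic with ip cyclophosphamide (150 mg/kg at day −4, 100 mg/kg at day −1). Each thigh received about 10^7 CFU/mL MRSA in 0.1 mL. At 2 h, mice got a single iv dose of 20 mg/kg or saline, with 3 mice (6 thighs) per group. At 24 h, thighs were homogenized in iced saline, diluted and plated on MH agar, and CFU counted after 24 h at 37 °C.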

Row | SMILES | MIC [1] [µg/mL] | MIC [2] [µg/mL] | MIC [3] [µg/mL] | MIC [4] [µg/mL] | log10CFU/ml [5] | Activity [6] | Kdiss [7] | Activity [8] [log10CFU/g]
1 | C=C[C@]1(C)C[C@@H](OC(=O)CSc2nc(N)n(C(=O)c3cccc(OC)c3)n2)[C@]2(C)[C@H](C)CC[C@]3(CCC(=O)[C@H]32)[C@@H](C)[C@@H]1O | 0.25 (≈ 0.409 µM) | 0.5 (≈ 0.819 µM) | 0.5 (≈ 0.819 µM) | 0.5 (≈ 0.819 µM) |  |  |  | 
2 | C=C[C@]1(C)C[C@@H](OC(=O)CSc2nc(N)n(C(=O)c3cccc(Cl)c3)n2)[C@]2(C)[C@H](C)CC[C@]3(CCC(=O)[C@H]32)[C@@H](C)[C@@H]1O | 0.25 (≈ 0.406 µM) | 0.25 (≈ 0.406 µM) | 0.5 (≈ 0.813 µM) | 0.25 (≈ 0.406 µM) | -1.23 | Tde | 4.94 10^-7M | 
3 | C=C[C@]1(C)C[C@@H](OC(=O)CSCCN(CC)CC)[C@]2(C)[C@H](C)CC[C@]3(CCC(=O)[C@H]32)[C@@H](C)[C@@H]1O [TIAMULIN] | 0.5 (≈ 1.01 µM) | 1 (≈ 2.03 µM) | 1 (≈ 2.03 µM) | 1 (≈ 2.03 µM) |  |  |  | 0.91
4 | C=C[C@]1(C)C[C@@H](OC(=O)CSc2nc(N)n(C(=O)c3ccccc3Cl)n2)[C@]2(C)[C@H](C)CC[C@]3(CCC(=O)[C@H]32)[C@@H](C)[C@@H]1O | 0.5 (≈ 0.813 µM) | 0.5 (≈ 0.813 µM) | 1 (≈ 1.63 µM) | 0.5 (≈ 0.813 µM) |  |  |  | 
5 | C=C[C@]1(C)C[C@@H](OC(=O)CSc2nc(N)n(C(=O)c3ccccc3C(F)(F)F)n2)[C@]2(C)[C@H](C)CC[C@]3(CCC(=O)[C@H]32)[C@@H](C)[C@@H]1O | 2 (≈ 3.08 µM) | 4 (≈ 6.17 µM) | 4 (≈ 6.17 µM) | 4 (≈ 6.17 µM) |  |  |  | 
6 | C=C[C@]1(C)C[C@@H](OC(=O)CSc2nc(N)n(C(=O)c3c(F)c(F)c(F)c(F)c3F)n2)[C@]2(C)[C@H](C)CC[C@]3(CCC(=O)[C@H]32)[C@@H](C)[C@@H]1O | 1 (≈ 1.49 µM) | 2 (≈ 2.98 µM) | 2 (≈ 2.98 µM) | 1 (≈ 1.49 µM) |  |  |  | 
7 | C=C[C@]1(C)C[C@@H](OC(=O)CSc2nc(N)n(C(=O)c3c(F)cccc3Cl)n2)[C@]2(C)[C@H](C)CC[C@]3(CCC(=O)[C@H]32)[C@@H](C)[C@@H]1O | 1 (≈ 1.58 µM) | 2 (≈ 3.16 µM) | 2 (≈ 3.16 µM) | 2 (≈ 3.16 µM) |  |  |  | 
8 | C=C[C@]1(C)C[C@@H](OC(=O)CSc2nc(N)n[nH]2)[C@]2(C)[C@H](C)CC[C@]3(CCC(=O)[C@H]32)[C@@H](C)[C@@H]1O | 1 (≈ 2.1 µM) | 1 (≈ 2.1 µM) | 2 (≈ 4.2 µM) | 1 (≈ 2.1 µM) |  |  |  | 
9 | C=C[C@]1(C)C[C@@H](OC(=O)CSc2nc(N)n(C(=O)c3ccc(OC(F)(F)F)cc3)n2)[C@]2(C)[C@H](C)CC[C@]3(CCC(=O)[C@H]32)[C@@H](C)[C@@H]1O | 1 (≈ 1.5 µM) | 2 (≈ 3.01 µM) | 2 (≈ 3.01 µM) | 1 (≈ 1.5 µM) |  |  |  | 
10 | C=C[C@]1(C)C[C@@H](OC(=O)CSc2nc(N)n(C(=O)c3ccc(C(F)(F)F)cc3)n2)[C@]2(C)[C@H](C)CC[C@]3(CCC(=O)[C@H]32)[C@@H](C)[C@@H]1O | 1 (≈ 1.54 µM) | 1 (≈ 1.54 µM) | 1 (≈ 1.54 µM) | 1 (≈ 1.54 µM) |  |  |  | 
11 | C=C[C@]1(C)C[C@@H](OC(=O)CSc2nc(N)n(C(=O)c3cccc(C)c3)n2)[C@]2(C)[C@H](C)CC[C@]3(CCC(=O)[C@H]32)[C@@H](C)[C@@H]1O | 0.25 (≈ 0.42 µM) | 0.5 (≈ 0.841 µM) | 0.5 (≈ 0.841 µM) | 0.5 (≈ 0.841 µM) |  |  | 8.79 10^-6M | 
